This is an account of results in ChEMBL document CHEMBL4152287, “Synthesis and characterization of novel classes of PDE10A inhibitors - 1H-1,3-benzodiazoles and imidazo[1,2-a]pyrimidines” (Eur J Med Chem, 2018).

In data set [1] the target is High affinity cGMP-specific 3',5'-cyclic phosphodiesterase 9A (Homo sapiens, UniProt O76083). Nature of the data set: Inhibition of Ca2+/calmodulin-induced recombinant human full length N-terminal GST-tagged PDE9A2 expressed in baculovirus infected Sf9 cells using cGMP as substrate pretreated for 10 mins followed by substrate addition and measured after 60 mins by kinase-Glo luminescence assay. The procedure, abridged: (§1)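 Selectivity screen run as a PDE-Glo enzymatic-activity luminescence assay, with IC50 values determined against each counter-screen PDE isoform.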
Sequence of High affinity cGMP-specific 3',5'-cyclic phosphodiesterase 9A (O76083 whole entry, canonical isoform): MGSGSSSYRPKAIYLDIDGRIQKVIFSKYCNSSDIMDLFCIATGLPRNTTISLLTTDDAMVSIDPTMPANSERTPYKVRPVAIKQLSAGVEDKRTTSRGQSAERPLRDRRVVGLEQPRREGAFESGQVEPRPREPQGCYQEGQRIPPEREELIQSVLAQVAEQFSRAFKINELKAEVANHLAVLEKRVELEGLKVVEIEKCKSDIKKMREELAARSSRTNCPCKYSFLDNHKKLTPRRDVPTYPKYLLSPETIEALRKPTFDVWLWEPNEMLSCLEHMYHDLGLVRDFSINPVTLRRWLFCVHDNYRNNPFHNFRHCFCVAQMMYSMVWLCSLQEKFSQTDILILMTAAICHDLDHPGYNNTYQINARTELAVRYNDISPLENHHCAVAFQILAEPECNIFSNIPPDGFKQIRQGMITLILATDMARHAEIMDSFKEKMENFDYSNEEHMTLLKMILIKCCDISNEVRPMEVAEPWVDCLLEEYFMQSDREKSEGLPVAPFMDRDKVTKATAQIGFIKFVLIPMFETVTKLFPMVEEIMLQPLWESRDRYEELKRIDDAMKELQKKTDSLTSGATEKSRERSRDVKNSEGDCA
(Kinase-Glo measures the ATP left after a reaction by luminescence.)

The target in data set [2] is T1, cAMP and cAMP-inhibited cGMP 3',5'-cyclic phosphodiesterase 10A (Homo sapiens, UniProt Q9Y233). The data set is described as follows: Inhibition of Ca2+/calmodulin-induced recombinant human full length N-terminal GST-tagged PDE10A1 expressed in baculovirus infected Sf9 cells using cAMP as substrate pretreated for 10 mins followed by substrate addition and measured after 40 mins by kinase-Glo luminescence assay.
T1 sequence (Q9Y233 whole entry): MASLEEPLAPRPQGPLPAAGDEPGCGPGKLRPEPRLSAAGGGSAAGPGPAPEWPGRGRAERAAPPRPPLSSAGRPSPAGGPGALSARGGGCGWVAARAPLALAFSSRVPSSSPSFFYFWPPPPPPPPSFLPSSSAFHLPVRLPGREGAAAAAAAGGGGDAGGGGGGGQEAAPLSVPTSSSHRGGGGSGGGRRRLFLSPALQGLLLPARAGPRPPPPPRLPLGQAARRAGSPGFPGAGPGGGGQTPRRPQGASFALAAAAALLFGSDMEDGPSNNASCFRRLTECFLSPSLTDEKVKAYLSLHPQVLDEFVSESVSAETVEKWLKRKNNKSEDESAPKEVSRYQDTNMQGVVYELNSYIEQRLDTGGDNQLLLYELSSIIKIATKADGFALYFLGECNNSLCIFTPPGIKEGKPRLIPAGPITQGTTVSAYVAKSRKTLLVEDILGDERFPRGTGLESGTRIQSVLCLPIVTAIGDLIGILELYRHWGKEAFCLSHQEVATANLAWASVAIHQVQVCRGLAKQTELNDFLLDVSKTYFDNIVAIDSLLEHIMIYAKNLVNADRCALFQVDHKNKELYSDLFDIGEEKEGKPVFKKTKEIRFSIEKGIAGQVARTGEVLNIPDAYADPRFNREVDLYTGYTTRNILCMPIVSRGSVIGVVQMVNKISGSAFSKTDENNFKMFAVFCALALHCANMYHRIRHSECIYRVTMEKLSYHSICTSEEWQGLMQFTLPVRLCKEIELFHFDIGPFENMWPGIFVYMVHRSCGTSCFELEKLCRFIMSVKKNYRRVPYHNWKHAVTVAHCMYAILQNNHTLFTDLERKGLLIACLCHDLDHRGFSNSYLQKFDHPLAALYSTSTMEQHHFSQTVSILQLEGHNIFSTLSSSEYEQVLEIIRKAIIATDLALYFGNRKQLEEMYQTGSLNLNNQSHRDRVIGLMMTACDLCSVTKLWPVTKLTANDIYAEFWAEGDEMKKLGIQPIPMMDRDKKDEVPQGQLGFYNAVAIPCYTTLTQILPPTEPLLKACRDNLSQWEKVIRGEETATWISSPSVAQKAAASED

The target in data set [3] is Dual specificity calcium/calmodulin-dependent 3',5'-cyclic nucleotide phosphodiesterase 1C (Homo sapiens, UniProt Q14123). The data set is described as follows: Inhibition of Ca2+/calmodulin-induced full-length recombinant human N-terminal GST-tagged PDE1C expressed in baculovirus infected Sf9 insect cells using cAMP as substrate pretreated for 10 mins followed by substrate addition and measured after 30 mins by kinase-Glo luminescence assay. The gist of the method:
as §1

Data set [4] can be described thus: Intrinsic clearance in rat liver microsomes in presence of NADP/G6P/G6P dehydrogenase/MgCl2 by LC/MS analysis. It counts as ADME, microsome. The settings on record: read-out: CLH. The procedure, abridged: (§2)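 Phase-1 liver microsomal stability assay for the named species, with intrinsic clearance reported in µl x min^-1 x mg^-1.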
In data set [5] the target is T1, cAMP and cAMP-inhibited cGMP 3',5'-cyclic phosphodiesterase 10A. Nature of the data set: Inhibition of PDE10 (unknown origin).
Data set [6] is described as follows: Intrinsic clearance in rat liver microsomes. It counts as ADME, microsome. In general terms: Microsomes from liver hold many membrane-bound enzymes, among them those of drug oxidation.
Data set [7] in a line: Intrinsic clearance in human liver microsomes in presence of NADP/G6P/G6P dehydrogenase/MgCl2 by LC/MS analysis. It is filed as ADME, microsome. The note with it: read-out: CLH. The gist of the method:
as §2

Sequence of Dual specificity calcium/calmodulin-dependent 3',5'-cyclic nucleotide phosphodiesterase 1C (Q14123 whole entry): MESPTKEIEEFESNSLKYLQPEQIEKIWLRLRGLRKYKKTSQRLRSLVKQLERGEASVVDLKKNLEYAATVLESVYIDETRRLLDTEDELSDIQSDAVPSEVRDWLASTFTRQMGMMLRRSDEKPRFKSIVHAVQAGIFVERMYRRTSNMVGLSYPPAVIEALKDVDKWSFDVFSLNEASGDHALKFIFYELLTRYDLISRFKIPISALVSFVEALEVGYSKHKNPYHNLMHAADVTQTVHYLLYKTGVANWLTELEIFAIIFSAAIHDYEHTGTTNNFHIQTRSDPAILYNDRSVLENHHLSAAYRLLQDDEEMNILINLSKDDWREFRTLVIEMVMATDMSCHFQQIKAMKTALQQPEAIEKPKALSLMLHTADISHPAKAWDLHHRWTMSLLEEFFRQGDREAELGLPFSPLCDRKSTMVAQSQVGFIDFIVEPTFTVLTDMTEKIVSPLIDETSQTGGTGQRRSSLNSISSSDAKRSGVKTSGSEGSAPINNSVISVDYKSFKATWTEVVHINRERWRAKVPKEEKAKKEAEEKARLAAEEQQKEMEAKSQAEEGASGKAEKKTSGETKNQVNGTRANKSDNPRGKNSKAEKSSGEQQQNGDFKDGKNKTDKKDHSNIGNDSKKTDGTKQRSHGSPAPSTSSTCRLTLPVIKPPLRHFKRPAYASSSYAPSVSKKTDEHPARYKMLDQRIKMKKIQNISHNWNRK

In the case of `Cc1ncc(C)n2nc(-c3ccc4nc(-c5ccc(Cl)s5)[nH]c4c3)nc12`, the IC50 in data set [1] was more than 10000 nM; in data set [2] (read-out: IC50) it was 161 nM; in data set [3], more than 10000 nM.
As for `Cc1ncc(C)n2nc(-c3ccc4nc(-c5nccn5C)[nH]c4c3)nc12`, in data set [2] (read-out: IC50), the IC50 turned out to be 280 nM.
Consider `Cc1cc(C)n2nc(-c3ccc4cc(-c5ccccc5)nn4c3)nc2n1`, for which the IC50 in data set [2] (read-out: IC50) was determined as 770 nM.
Consider `Cc1cc(C)n2nc(-c3ccn4nc(-c5ccccc5)nc4c3)nc2n1`, for which the IC50 in data set [2] (read-out: IC50) amounted to 381 nM.
On the same count and under the same terms, with `Cc1ncc(C)n2nc(-c3ccc4nc(-c5ccccc5C(F)(F)F)[nH]c4c3)nc12` the figure was more than 1000 nM; with `Cc1ncc(C)n2nc(-c3ccc4nc(-c5cscn5)[nH]c4c3)nc12`, 268 nM.
Consider `Cc1ncc(C)n2nc(-c3ccn4cc(-c5cccc(Cl)c5)nc4n3)nc12`, for which the values for the IC50 in data set [1], in data set [2] (read-out: IC50) and in data set [3] were more than 10000 nM, 107 nM and more than 10000 nM, respectively. In data set [4], the microsomal CLint is 18.9 µL/min/mg.
For the compound `Cc1cc(C)n2nc(-c3ccn4cc(-c5ccccc5)nc4n3)nc2n1`, the IC50 in data set [1] and in data set [3] was more than 10000 nM throughout.
Regarding `Cc1ncc(C)n2nc(-c3ccc4cc(-c5ccccc5)nn4c3)nc12`, in data set [2] (read-out: IC50), the 50% inhibitory concentration (IC50) stood at 581 nM.
Consider `Cc1cnc(-c2nc3ccc(-c4nc5c(C)ncc(C)n5n4)cc3[nH]2)s1`, for which the IC50 in data set [1] is more than 10000 nM; in data set [2] (read-out: IC50) it was 198 nM; in data set [3], more than 10000 nM.
Consider `COc1ccccc1-c1cn2ccc(-c3nc4c(C)ncc(C)n4n3)nc2n1`, for which the IC50 was more than 10000 nM in data set [1], 52 nM in data set [2] (read-out: IC50) and more than 10000 nM in data set [3]. Also, in data set [4], the microsomal CLint came to 9.1 µL/min/mg.
With `Cc1ncc(C)n2nc(-c3ccc4nc(Cc5ccccc5)[nH]c4c3)nc12`, the half-maximal inhibitory concentration (IC50) in data set [2] (read-out: IC50) was more than 1000 nM.
Regarding `Cc1ncc(C)n2nc(-c3ccc4nc(-c5ncccc5F)[nH]c4c3)nc12`, the values for the IC50 in data set [1], in data set [2] (read-out: IC50) and in data set [3] were more than 10000 nM, 69 nM and more than 10000 nM, respectively. In addition, in data set [4], the microsomal CLint stood at 1.8 µL/min/mg.
Regarding `Cc1ncc(C)n2nc(-c3ccc4nc(-c5nccs5)[nH]c4c3)nc12`, the IC50 in data set [1] and in data set [3] was more than 10000 nM throughout.
In the case of `Cc1ccccc1-c1nc2ccc(-c3nc4c(C)ncc(C)n4n3)cc2[nH]1`, the IC50 in data set [2] (read-out: IC50) was found to be 242 nM.
Still for that read-out and setting: in the case of `Cc1ncc(C)n2nc(-c3ccn4nc(-c5ccccc5)nc4c3)nc12` it was 268 nM.
On to `Cc1ncc(C)n2nc(-c3ccn4cc(-c5ccccn5)nc4n3)nc12`, for which the IC50 in data set [1] is more than 10000 nM; in data set [2] (read-out: IC50), 115 nM; in data set [3], more than 10000 nM.
`Cc1ncc(C)n2nc(-c3ccc4[nH]c(-c5ccccn5)nc4c3)nc12`: the IC50 in data set [1] and in data set [3] was more than 10000 nM throughout. In data set [4], the microsomal CLint was 11.1 µL/min/mg.
In the case of `COc1ccnc(-c2nc3ccc(-c4nc5c(C)ncc(C)n5n4)cc3[nH]2)c1`, the IC50 in data set [2] (read-out: IC50) is more than 280 nM.
As to `COc1ccc(OC)c(-c2cn3ccc(-c4nc5c(C)ncc(C)n5n4)nc3n2)c1`, the IC50 in data set [2] (read-out: IC50) was more than 280 nM.
With `Cc1csc(-c2nc3ccc(-c4nc5c(C)ncc(C)n5n4)cc3[nH]2)n1`, the IC50 in data set [1] was more than 10000 nM; in data set [2] (read-out: IC50) it was 117 nM; in data set [3] it was more than 10000 nM.
For the compound `COc1ccccc1-c1nc2ccc(-c3nc4c(C)ncc(C)n4n3)cc2[nH]1`, the IC50 in data set [1] and in data set [3] was more than 10000 nM throughout.
Regarding `Cc1ncc(C)n2nc(-c3ccc4nc(-c5cncs5)[nH]c4c3)nc12`, the IC50 in data set [1] was more than 10000 nM; in data set [2] (read-out: IC50), 135 nM; in data set [3], more than 10000 nM.
On to `Cc1ncc(C)n2nc(-c3ccc4nc(-c5cccnc5)[nH]c4c3)nc12`, for which the results for the IC50 in data set [1], in data set [2] (read-out: IC50) and in data set [3] were more than 10000 nM, 166 nM and more than 10000 nM, respectively.
Turning to `Cc1ncc(C)n2nc(-c3ccn4cc(-c5ccc(F)cc5)nc4n3)nc12`, the IC50 in data set [1] was more than 10000 nM; in data set [2] (read-out: IC50), 76 nM; in data set [3] it was more than 10000 nM. The microsomal CLint in data set [4] is 3.1 µL/min/mg.
In the case of `Cc1ncc(C)n2nc(-c3ccc4nc(-c5ccco5)[nH]c4c3)nc12`, the figures for the IC50 in data set [1], in data set [2] (read-out: IC50) and in data set [3] were more than 10000 nM, 67 nM and more than 10000 nM, respectively. In addition, the microsomal CLint in data set [4] was 26.3 µL/min/mg.
Compound `Cc1cc(C)n2c(Br)c(CSc3nc4ccccc4[nH]3)nc2n1` had a half-inhibitory concentration (IC50) in data set [5] of 210 nM. The compound also came in with a CLH in data set [6] of 3.6 µL/min/mg.
Consider `Cc1cc(C)n2nc(-c3ccn4nc(-c5ncccn5)nc4c3)nc2n1`, for which, in data set [2] (read-out: IC50), the IC50 is more than 5000 nM.
As for `Cc1ncc(C)n2nc(-c3ccn4cc(-c5ccc(F)cc5Cl)nc4n3)nc12`, in data set [2] (read-out: IC50), the IC50 was more than 1000 nM. Further, the microsomal CLint in data set [4] was 11.5 µL/min/mg.
In the case of `Cc1ncc(C)n2nc(-c3ccc4nc(-c5ccccc5C#N)[nH]c4c3)nc12`, the IC50 in data set [2] (read-out: IC50) turned out to be 382 nM.
With `Cc1ncc(C)n2nc(-c3ccn4cc(-c5ccc(Br)cc5)nc4n3)nc12`, in data set [2] (read-out: IC50), the IC50 is more than 1000 nM. The microsomal CLint in data set [4] amounted to 15 µL/min/mg.
For `Cc1ncc(C)n2nc(-c3ccc4[nH]c(-c5ccccc5)nc4c3)nc12`, the IC50 in data set [1] and in data set [3] was more than 10000 nM in each case. Besides, the figures for the microsomal CLint in data set [7] and in data set [4] were 34.4 µL/min/mg and 27.4 µL/min/mg, respectively.
For the compound `Cc1ncc(C)n2nc(-c3ccc4nc(-c5cnc6ccccc6n5)[nH]c4c3)nc12`, the IC50 in data set [2] (read-out: IC50) is more than 1000 nM.
As to `Cc1cc(C)n2nc(-c3ccc4nc(-c5ccccc5)n(C)c4c3)nc2n1`, the IC50 entry in data set [2] (sf9) is on record as “Not Active”.
As for `Cc1ncc(C)n2nc(-c3ccc4[nH]c(-c5cocn5)nc4c3)nc12`, in data set [2] (read-out: IC50), the IC50 was more than 300 nM.
Still for that read-out and setting: with `Cc1cc(C)n2nc(-c3ccn4cc(-c5ccccn5)nc4n3)nc2n1` the figure was 280 nM; with `Cc1nc(-c2ccn3cc(-c4ccccc4)nc3n2)nc2ccccc12`, 163 nM.
`Cc1ncc(C)n2nc(-c3ccc4nc(-c5cccs5)[nH]c4c3)nc12`: the IC50 in data set [1] is more than 10000 nM; in data set [2] (read-out: IC50) it was 28 nM; in data set [3], more than 10000 nM.
Take `Cc1ncc(C)n2nc(-c3ccn4cc(-c5ccccc5Br)nc4n3)nc12`: the results for the IC50 in data set [1], in data set [2] (read-out: IC50) and in data set [3] were more than 10000 nM, 145 nM and more than 10000 nM, respectively. Further, the microsomal CLint in data set [4] is 1.8 µL/min/mg.
Consider `COc1cccnc1-c1nc2ccc(-c3nc4c(C)ncc(C)n4n3)cc2[nH]1`, for which the IC50 was more than 10000 nM in data set [1], 40 nM in data set [2] (read-out: IC50) and more than 10000 nM in data set [3]. The microsomal CLint in data set [7] worked out at 0.7 µL/min/mg; in data set [4], 5.4 µL/min/mg.
With `Cc1ncc(C)n2nc(-c3ccn4cc(-c5nccs5)nc4n3)nc12`, the IC50 in data set [1] is more than 10000 nM; in data set [2] (read-out: IC50) it was 135 nM; in data set [3] it was more than 10000 nM.
For `Cc1ncc(C)n2nc(-c3ccc4nc(-c5ccc(F)cc5)[nH]c4c3)nc12`, the IC50 in data set [1] and in data set [3] was more than 10000 nM in each case.
For the compound `Cc1ncc(C)n2nc(-c3ccc4nc(-c5cccc(Br)c5)[nH]c4c3)nc12`, the half-inhibitory concentration (IC50) in data set [1] is more than 10000 nM; in data set [2] (read-out: IC50), 146 nM; in data set [3], more than 10000 nM.
Regarding `Cc1nc(-c2ccn3nc(-c4ccccc4)nc3c2)nc2ccccc12`, the IC50 in data set [2] (read-out: IC50) worked out at 884 nM.
The same measure, in the same setting: with `Cc1ncc(C)n2nc(-c3ccc4nc(-c5cnccn5)[nH]c4c3)nc12` the figure was more than 1000 nM.
`Cc1ncc(C)n2nc(-c3ccc4[nH]c(-c5ccccc5F)nc4c3)nc12`: the IC50 in data set [1] and in data set [3] was more than 10000 nM in each case.
`Cc1nc(-c2ccc3nc(-c4ccccc4)[nH]c3c2)nc2ccccc12`: the half-maximal inhibitory concentration (IC50) in data set [2] (read-out: IC50) came to 315 nM. Moreover, in data set [4], the microsomal CLint was more than 450 µL/min/mg.
In data set [5], `Cc1cc(C)n2nc(CCc3nc(-c4ccccc4)cn3C)nc2n1` displayed an IC50 of 67 nM. Also, the CLH in data set [6] was 13 µL/min/mg.
Consider `Cc1cc(C)n2nc(-c3ccn4cc(-c5nccs5)nc4n3)nc2n1`, for which the IC50 in data set [2] (read-out: IC50) amounted to 458 nM.
On to `Cc1cc(C)n2nc(-c3ccc4nc(-c5ccccc5)[nH]c4c3)nc2n1`, for which the IC50 in data set [1] and in data set [3] was more than 10000 nM in each case.
For `Cc1ncc(C)n2nc(-c3ccc4nc(-c5ccccc5OC(F)(F)F)[nH]c4c3)nc12`, the IC50 in data set [2] (read-out: IC50) is 280 nM.

The term IC50 denotes the concentration that gives 50% inhibition.
